Experimental data taken from ChEMBL document CHEMBL1221342, “Synthesis and in vitro antitumor activity of new 4,5-dihydropyrazole derivatives” (Bioorg Med Chem, 2010).

Legend:
Type in all cases: functional
SK-OV-3 = test: Growth inhibition of human SKOV3 cells after 48 hrs by SRB assay; conditions: SK-OV-3, 48 h
Method in brief: (§1)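 NCI 60-cell-line screen. Cells grown in RPMI1640 with 5% fetal calf serum and 2 mM L-glutamine, with inoculum density set by cell line. Preincubated 24 h, then given compound in DMSO at 10^-4 to 10^-8 M (five 10-fold steps) for 48 h continuous exposure. Growth measured by SRB protein assay. GI50, TGI and LC50 reported as –log molar.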

UO-31 = test: Growth inhibition of human UO31 cells after 48 hrs by SRB assay; conditions: UO-31, 48 h; method in brief: as §1
NCI/ADR-RES = test: Growth inhibition of human NCI/ADR-RES cells after 48 hrs by SRB assay; method in brief: as §1
Malme-3M = test: Growth inhibition of human MALME-3M cells after 48 hrs by SRB assay; conditions: read-out: pTGI (converted); method in brief: as §1
EKVX = test: Growth inhibition of human EKVX cells after 48 hrs by SRB assay; method in brief: as §1
SNB-75 = test: Growth inhibition of human SNB75 cells after 48 hrs by SRB assay; conditions: SNB-75, 48 h; method in brief: as §1
M14 = test: Growth inhibition of human M14 cells after 48 hrs by SRB assay; conditions: M14, 48 h; method in brief: as §1
U-251 = test: Growth inhibition of human U251 cells after 48 hrs by SRB assay; conditions: U-251, 48 h; method in brief: as §1
OVCAR-3 = test: Growth inhibition of human OVCAR-3 cells after 48 hrs by SRB assay; conditions: OVCAR-3, 48 h; method in brief: as §1
SK-MEL-5 = test: Growth inhibition of human SK-MEL-5 cells after 48 hrs by SRB assay; conditions: SK-MEL-5, 48 h; method in brief: as §1
SK-MEL-28 = test: Growth inhibition of human SK-MEL-28 cells after 48 hrs by SRB assay; conditions: SK-MEL-28, 48 h; method in brief: as §1
PC-3 = test: Growth inhibition of human PC3 cells after 48 hrs by SRB assay; conditions: PC-3, 48 h; method in brief: as §1
DU-145 = test: Growth inhibition of human DU145 cells after 48 hrs by SRB assay; conditions: DU-145, 48 h; method in brief: as §1
MDA-MB-468 = test: Growth inhibition of human MDA-MB-468 cells after 48 hrs by SRB assay; conditions: MDA-MB-468, 48 h; method in brief: as §1
[1] = Growth inhibition of human […] cells after 48 hrs by SRB assay; method in brief: as §1
TK-10 = test: Growth inhibition of human TK10 cells after 48 hrs by SRB assay; conditions: TK-10, 48 h; method in brief: as §1
SK-MEL-2 = test: Growth inhibition of human SK-MEL-2 cells after 48 hrs by SRB assay; conditions: SK-MEL-2, 48 h; method in brief: as §1
CAKI-1 = test: Growth inhibition of human Caki1 cells after 48 hrs by SRB assay; conditions: CAKI-1, 48 h; method in brief: as §1
RXF 393 = test: Growth inhibition of human RXF393 cells after 48 hrs by SRB assay; conditions: RXF 393, 48 h; method in brief: as §1
NCI-H322M = test: Growth inhibition of human NCI-H322M cells after 48 hrs by SRB assay; method in brief: as §1
OVCAR-4 = test: Growth inhibition of human OVCAR4 cells after 48 hrs by SRB assay; conditions: OVCAR-4, 48 h; method in brief: as §1
UACC-62 = test: Growth inhibition of human UACC62 cells after 48 hrs by SRB assay; conditions: UACC-62, 48 h; method in brief: as §1
HCT-15 = test: Growth inhibition of human HCT15 cells after 48 hrs by SRB assay; conditions: HCT-15, 48 h; method in brief: as §1
HOP-62 = test: Growth inhibition of human HOP62 cells after 48 hrs by SRB assay; conditions: HOP-62, 48 h; method in brief: as §1
MCF7 = test: Growth inhibition of human MCF7 cells after 48 hrs by SRB assay; conditions: MCF7, 48 h; method in brief: as §1
SR = test: Growth inhibition of human SR cells after 48 hrs by SRB assay; method in brief: as §1
NCI-H460 = test: Growth inhibition of human NCI-H460 cells after 48 hrs by SRB assay; conditions: NCI-H460, 48 h; method in brief: as §1
OVCAR-8 = test: Growth inhibition of human OVCAR8 cells after 48 hrs by SRB assay; conditions: OVCAR-8, 48 h; method in brief: as §1
786-0 = test: Growth inhibition of human 786-0 cells after 48 hrs by SRB assay; conditions: 786-0, 48 h; method in brief: as §1
BT-549 = test: Growth inhibition of human BT549 cells after 48 hrs by SRB assay; conditions: BT-549, 48 h; method in brief: as §1
HL-60(TB) = test: Growth inhibition of human HL-60(TB) cells after 48 hrs by SRB assay; conditions: HL-60, 48 h
Method in brief: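 NCI 60-cell-line screen: cells grown in RPMI1640 with 5% fetal calf serum and 2 mM L-glutamine, preincubated 24 h, then exposed to compound in DMSO at five concentrations (10^-4 to 10^-8 M) for 48 h continuous exposure. Growth estimated by sulforhodamine B protein assay; reported as pGI50 (-log molar concentration inhibiting net cell growth by 50%).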

CCRF-CEM = test: Growth inhibition of human CCRF-CEM cells after 48 hrs by SRB assay; method in brief: as §1
SF-295 = test: Growth inhibition of human SF295 cells after 48 hrs by SRB assay; conditions: SF-295, 48 h; method in brief: as §1
SF-539 = test: Growth inhibition of human SF539 cells after 48 hrs by SRB assay; conditions: SF-539, 48 h; method in brief: as §1
IGROV-1 = test: Growth inhibition of human IGROV1 cells after 48 hrs by SRB assay; conditions: IGROV-1, 48 h; method in brief: as §1
[2] = Growth inhibition of human Hs 578T cells after 48 hrs by SRB assay; method in brief: as §1

## COc1cc(C2=NN(C(C)=O)C(c3cc(OC)c(OC)c(OC)c3)C2)ccc1O (centres undefined)
SK-OV-3
  GI50: 316 nM
SK-OV-3; read-out: pTGI (converted)
  TGI: > 100000 nM
UO-31
  GI50: 398 nM
UO-31; read-out: pTGI (converted)
  TGI: > 100000 nM
NCI/ADR-RES
  GI50: 251 nM
NCI/ADR-RES; read-out: pTGI (converted)
  TGI: > 100000 nM
Malme-3M
  TGI: > 100000 nM
EKVX
  GI50: 794 nM
EKVX; read-out: pTGI (converted)
  TGI: > 100000 nM
SNB-75
  GI50: 251 nM
SNB-75; read-out: pTGI (converted)
  TGI: > 100000 nM
M14
  GI50: 398 nM
M14; read-out: pTGI (converted)
  TGI: > 100000 nM
U-251
  GI50: 398 nM
U-251; read-out: pTGI (converted)
  TGI: > 100000 nM
OVCAR-3
  GI50: 251 nM
OVCAR-3; read-out: pTGI (converted)
  TGI: 631 nM
SK-MEL-5
  GI50: 63.1 nM
SK-MEL-5; read-out: pTGI (converted)
  TGI: 501 nM
SK-MEL-28
  GI50: 501 nM
SK-MEL-28; read-out: pTGI (converted)
  TGI: > 100000 nM
PC-3
  GI50: 251 nM
PC-3; read-out: pTGI (converted)
  TGI: > 100000 nM
DU-145
  GI50: 316 nM
DU-145; read-out: pTGI (converted)
  TGI: 12600 nM
MDA-MB-468
  GI50: 251 nM
MDA-MB-468; read-out: pTGI (converted)
  TGI: 794 nM
[1]
  GI50: 200 nM
[1]; read-out: pTGI (converted)
  TGI: 794 nM
TK-10
  GI50: 631 nM
TK-10; read-out: pTGI (converted)
  TGI: > 100000 nM
SK-MEL-2
  GI50: 501 nM
SK-MEL-2; read-out: pTGI (converted)
  TGI: > 100000 nM
CAKI-1
  GI50: 316 nM
CAKI-1; read-out: pTGI (converted)
  TGI: > 100000 nM
RXF 393
  GI50: 126 nM
NCI-H322M
  GI50: 501 nM
NCI-H322M; read-out: pTGI (converted)
  TGI: > 100000 nM
OVCAR-4
  GI50: 398 nM
OVCAR-4; read-out: pTGI (converted)
  TGI: > 100000 nM
UACC-62
  GI50: 316 nM
UACC-62; read-out: pTGI (converted)
  TGI: > 100000 nM
HCT-15
  GI50: 398 nM
HCT-15; read-out: pTGI (converted)
  TGI: > 100000 nM
HOP-62
  GI50: 501 nM
HOP-62; read-out: pTGI (converted)
  TGI: > 100000 nM
MCF7
  GI50: 251 nM
MCF7; read-out: pTGI (converted)
  TGI: > 100000 nM
SR
  GI50: 50.1 nM
SR; read-out: pTGI (converted)
  TGI: 501 nM
NCI-H460
  GI50: 398 nM
NCI-H460; read-out: pTGI (converted)
  TGI: 15800 nM
OVCAR-8
  GI50: 631 nM
OVCAR-8; read-out: pTGI (converted)
  TGI: > 100000 nM
786-0
  GI50: 398 nM
786-0; read-out: pTGI (converted)
  TGI: > 100000 nM
BT-549
  GI50: 631 nM
BT-549; read-out: pTGI (converted)
  TGI: > 100000 nM
HL-60(TB)
  GI50: 158 nM
HL-60(TB); read-out: pTGI (converted)
  TGI: 501 nM
CCRF-CEM
  GI50: 316 nM
CCRF-CEM; read-out: pTGI (converted)
  TGI: 1000 nM
SF-295
  GI50: 200 nM
SF-539
  GI50: 316 nM
SF-539; read-out: pTGI (converted)
  TGI: 1000 nM
IGROV-1
  GI50: 501 nM
IGROV-1; read-out: pTGI (converted)
  TGI: > 100000 nM
[2]
  GI50: 200 nM
[2]; read-out: pTGI (converted)
  TGI: 631 nM
